ChEMBL document CHEMBL3580548, “Ervatamines A-I, Anti-inflammatory Monoterpenoid Indole Alkaloids with Diverse Skeletons from Ervatamia hainanensis” (J Nat Prod, 2015)
Calls of active or inactive are those of the source. The calls are words filed in the database; no cut-off is given here.

System: RAW264.7
Assay: Anti-inflammatory activity in mouse RAW264.7 cells assessed as LPS-stimulated inhibition of nitric oxide production incubated simultaneously with LPS for 24 hrs by Griess reagent based assay
Type: functional, cell-based
Settings: not given
Procedure, shortened: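 RAW264.7 cells grown in RPMI 1640 with 10% heat-inactivated FBS, penicillin 100 U/mL and streptomycin 100 μg/mL; 1 × 10^5 cells/well allowed to adhere 2 h at 37 °C, 5% CO2. Cells exposed to 1 μg/mL LPS for 24 h with or without compounds across a concentration range. Indomethacin as positive control. Nitrite in supernatant measured by Griess reagent. Run in triplicate; IC50 reported.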

SMILES	inhibition
COC(=O)[C@]12C[C@@H]3CN(CCc4c1[nH]c1ccccc41)[C@H]2[C@@H]([C@H](C)O)C3O (some centres not stated)	Active
C/C=C1/C[N@+]2(C)CCc3c([nH]c4ccccc34)C(CO)(C(=O)[O-])[C@H]1CC2 (some centres not stated)	inactive
CC[C@H]1C[C@@H]2C[C@@]3(C(=O)OC)c4[nH]c5ccccc5c4CCN(C2CC(C)=O)[C@@H]13 (some centres not stated)	Active
C[C@H](O)[C@@H]1C[C@H]2C[C@H]3c4[nH]c5ccccc5c4CCN(C2)[C@@H]13	Active
COC(=O)[C@@]12C[C@H]3C[C@H]([C@H](C)O)[C@@H]1N(Cc1c2n(C=O)c2ccccc12)C3	inactive
C[N@@+]12CCc3c([nH]c4ccccc34)[C@](CO)(C(=O)[O-])[C@@H](CC1)/C(=C\CO)C2	inactive
COC(=O)[C@@]12C[C@H]3C[C@H]([C@H](C)O)[C@@H]1N(CCc1c2[nH]c2ccccc12)C3CC(C)=O (some centres not stated)	Active
COC(=O)[C@@]12C[C@H]3C[C@H](C(C)=O)[C@@H]1N(CCc1c2[nH]c2ccccc12)C3	Active
COC(=O)[C@@]12C[C@@H]3C[C@@H](C(C)O)[C@@H]1N(CC[C@]21Nc2ccccc2C1=O)C3 (some centres not stated)	inactive
C/C=C1/C[N@+]2(C)CCc3c([nH]c4ccccc34)[C@H](C(=O)[O-])[C@H]1CC2	inactive
CC[C@H]1C[C@@H]2C[C@@]3(C(=O)OC)c4[nH]c5ccccc5c4CCN(C2CO)[C@@H]13 (some centres not stated)	Active
C/C=C1/C[N@+]2(C)CCc3c([nH]c4ccccc34)[C@@H](C(=O)[O-])[C@H]1CC2	inactive

Same assay, conditions: RAW264.7, 24 h

IC50	SMILES
41.5 µM	CC[C@@]1(O)CC2[C@H]3C(C(=O)OC)=C4Nc5ccccc5C45CCN([C@H]25)[C@H]31 (some centres not stated)
42.6 µM	COc1ccc2c(c1)c(CC(=O)O)c(C)n2C(=O)c1ccc(Cl)cc1 [INDOMETHACIN]

SMILES	IC50
CC[C@H]1C[C@@H]2CN3CCc4c([nH]c5ccccc45)[C@](C(=O)OC)(C2)[C@H]13 [CORONARIDINE]	25.5 µM

System: not listed separately
Assay: Cytotoxicity against human 786-O cells by MTT assay
Type: functional, cell-based
Settings: 786-0

SMILES	IC50
COC(=O)[C@@]12C[C@H]3C[C@H](C(C)=O)[C@@H]1N(CCc1c2[nH]c2ccccc12)C3	27.3 µM

System: HL-60
Assay: Cytotoxicity against human HL60 cells by MTT assay
Type: functional, cell-based
Settings: not given

SMILES	IC50
COC(=O)[C@@]12C[C@H]3C[C@H](C(C)=O)[C@@H]1N(CCc1c2[nH]c2ccccc12)C3	48.5 µM
